According to ChEMBL document CHEMBL1154078, “Synthesis of novel purine nucleosides towards a selective inhibition of human butyrylcholinesterase” (Bioorg Med Chem, 2009):
Active and inactive are the calls of the source. The calls are words filed in the database; no cut-off is given here.

Key:
[1] = molecular target: T1, Cholinesterase (Homo sapiens, UniProt P06276); assay: Inhibition of BChE in human serum assessed as hydrolysis of butyrylthiocholine at 1 ug/mL by Ellman's method; assay type: cell-free
T1 sequence (P06276 whole entry): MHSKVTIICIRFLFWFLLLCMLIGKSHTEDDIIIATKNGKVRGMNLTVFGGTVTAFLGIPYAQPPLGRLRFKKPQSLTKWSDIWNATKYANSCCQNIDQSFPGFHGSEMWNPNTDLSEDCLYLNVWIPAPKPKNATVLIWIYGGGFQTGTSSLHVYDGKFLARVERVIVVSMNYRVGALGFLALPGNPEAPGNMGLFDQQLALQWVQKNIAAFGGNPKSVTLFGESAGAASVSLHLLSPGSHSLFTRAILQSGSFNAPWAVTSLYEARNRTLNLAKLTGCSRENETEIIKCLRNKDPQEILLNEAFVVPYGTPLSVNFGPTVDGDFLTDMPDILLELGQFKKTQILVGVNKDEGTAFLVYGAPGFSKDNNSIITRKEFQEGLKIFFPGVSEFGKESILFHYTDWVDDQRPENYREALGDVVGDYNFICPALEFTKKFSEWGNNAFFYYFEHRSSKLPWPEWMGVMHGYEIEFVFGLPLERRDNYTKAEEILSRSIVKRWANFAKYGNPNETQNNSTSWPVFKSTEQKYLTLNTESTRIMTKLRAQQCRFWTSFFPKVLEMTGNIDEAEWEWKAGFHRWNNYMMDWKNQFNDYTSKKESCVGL
Method in brief: (§1)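 Human serum BChE (0.44 U/mL solution) in 0.1 M phosphate buffer pH 8.0 with S-butyrylthiocholine iodide and DTNB. Absorbance at 410 nm followed kinetically for 4 min at 30 °C, at least four replicates. Inhibition % = 100 − 100·V/V_max, where V_max comes from blanks without inhibitor; one-sided t-test. IC50 obtained by non-linear regression of the dose–response, given as mean ± SEM.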

[2] = molecular target: T1, Cholinesterase; assay: Inhibition of BChE in human serum assessed as hydrolysis of butyrylthiocholine by Ellman's method; assay type: cell-free
Method in brief: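 Human serum BChE (0.44 U/mL solution) in 0.1 M phosphate buffer pH 8.0 with S-butyrylthiocholine iodide and DTNB. Absorbance at 410 nm followed kinetically for 4 min at 30 °C, at least four replicates. IC50 obtained by non-linear regression of the dose–response, given as mean ± SEM.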

[3] = molecular target: T1, Cholinesterase; assay: Inhibition of BChE in human serum assessed as hydrolysis of butyrylthiocholine at 100 ug/mL by Ellman's method; assay type: cell-free; method in brief: as §1
[4] = molecular target: T2, Acetylcholinesterase (Bos taurus) (UniProt P23795); assay: Inhibition of AChE in bovine erythrocytes assessed as hydrolysis of acetylthiocholine by Ellman's method
T2 sequence (whole entry): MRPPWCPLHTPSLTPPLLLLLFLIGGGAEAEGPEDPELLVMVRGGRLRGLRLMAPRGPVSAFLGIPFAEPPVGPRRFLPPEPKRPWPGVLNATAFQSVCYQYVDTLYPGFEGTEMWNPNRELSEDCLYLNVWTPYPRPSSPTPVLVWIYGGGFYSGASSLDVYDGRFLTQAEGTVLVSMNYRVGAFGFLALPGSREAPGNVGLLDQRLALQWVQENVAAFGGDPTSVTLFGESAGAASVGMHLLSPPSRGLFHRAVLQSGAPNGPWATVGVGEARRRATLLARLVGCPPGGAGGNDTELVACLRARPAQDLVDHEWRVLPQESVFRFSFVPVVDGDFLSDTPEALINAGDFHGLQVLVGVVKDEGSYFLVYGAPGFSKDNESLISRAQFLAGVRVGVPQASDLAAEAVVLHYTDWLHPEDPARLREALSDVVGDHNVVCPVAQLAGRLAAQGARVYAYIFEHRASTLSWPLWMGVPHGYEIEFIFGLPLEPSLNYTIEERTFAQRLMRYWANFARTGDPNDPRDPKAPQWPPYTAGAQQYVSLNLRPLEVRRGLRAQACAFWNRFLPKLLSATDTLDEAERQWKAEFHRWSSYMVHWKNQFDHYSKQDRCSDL
Method in brief: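 Bovine erythrocyte AChE (1.32 U/mL solution) in 0.1 M phosphate buffer pH 8.0 with acetylthiocholine iodide and DTNB. Yellow product read kinetically at 410 nm for 4 min at 30 °C. Rates compared with no-inhibitor V_max; inhibition % = 100 − 100·V/V_max. At least four replicates. One-sided t-test against 0% inhibition.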

[5] = molecular target: T1, Cholinesterase; assay: Inhibition of BChE in human serum assessed as hydrolysis of butyrylthiocholine at 10 ug/mL by Ellman's method; method in brief: as §1
[6] = molecular target: T1, Cholinesterase; assay: Inhibition of BChE in human serum assessed as hydrolysis of butyrylthiocholine at 0.1 ug/mL by Ellman's method; method in brief: as §1
[7] = Cytotoxicity against human A549 cells assessed as cell viability at 20 ug/mL after 24 hrs by MTT assay relative to control; assay type: cell-based; settings: read-out: Activity
Method in brief: (§2)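 A549 cells seeded, left 24 h to attach, then exposed to compound for 24 h. Hydrogen peroxide served as positive control and pure solvent as negative control. At 48 h of culture, MTT added to a final concentration of 0.5 mg/mL and incubated 3 h. Medium removed, cells washed twice, formazan dissolved in DMSO with shaking for 20 min at room temperature.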

[8] = Cytotoxicity against human A549 cells assessed as cell viability at 200 ug/mL after 24 hrs by MTT assay relative to control; assay type: cell-based; settings: read-out: Activity; method in brief: as §2
[9] = Cytotoxicity against human A549 cells assessed as cell viability at 0.2 ug/mL after 24 hrs by MTT assay relative to control; assay type: cell-based; settings: read-out: Activity; method in brief: as §2
[10] = Cytotoxicity against human A549 cells assessed as cell viability at 2000 ug/mL after 24 hrs by MTT assay relative to control; assay type: cell-based; settings: read-out: Activity; method in brief: as §2
[11] = Cytotoxicity against human A549 cells assessed as cell viability at 2 ug/mL after 24 hrs by MTT assay relative to control; assay type: cell-based; settings: read-out: Activity; method in brief: as §2
[12] = Cytotoxicity against human A549 cells assessed as cell viability at 100 ug/mL after 24 hrs by MTT assay relative to control; assay type: cell-based; settings: read-out: Activity
Method in brief: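 A549 cells seeded, allowed to attach 24 h, then exposed to compound for 24 h; hydrogen peroxide positive control, solvent negative control. MTT added at 48 h of culture (final 0.5 mg/mL), 3 h incubation, cells washed twice, formazan dissolved in DMSO with 20 min shaking at room temperature; viable, metabolically active cells quantified.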

[13] = molecular target: T1, Cholinesterase; assay: Inhibition of BChE in human serum assessed as hydrolysis of butyrylthiocholine at 0.01 ug/mL by Ellman's method; assay type: cell-free; method in brief: as §1

SMILES | inhibition [1] | IC50 [2] | inhibition [3] | inhibition [4] | inhibition [5] | inhibition [6] | viability at 24 h, 20 ug/mL [7] | viability at 24 h, 200 ug/mL [8] | viability at 24 h, 0.2 ug/mL [9] | viability at 24 h, 2000 ug/mL [10] | viability at 24 h, 2 ug/mL [11] | viability at 24 h, 100 ug/mL [12] | inhibition [13]
C=C[C@H](O)[C@@H]1O[C@H](OC)[C@@H]2OC[C@H](OCc3ccccc3)[C@]2(OCc2ccccc2)[C@@H]1OCc1ccccc1 | 4% | 31 µM | 76% | inactive | 54% |  |  |  |  |  |  |  | 
CO[C@H]1O[C@H](COC(=O)c2ccccc2)[C@@H](OC(=O)c2ccccc2)[C@@]2(OC(=O)c3ccccc3)[C@@H](OC(=O)c3ccccc3)CO[C@@H]12 |  |  | 7% | inactive |  |  |  |  |  |  |  |  | 
CO[C@H]1O[C@H](COC(C)=O)[C@@H](OC(C)=O)[C@@]2(OC(C)=O)[C@@H](OC(C)=O)CO[C@@H]12 |  |  | < 5% | inactive |  |  |  |  |  |  |  |  | 
CO[C@H]1O[C@@H]([C@H](O)C(=O)OCc2ccccc2)[C@@H](OCc2ccccc2)[C@@]2(OCc3ccccc3)[C@@H](OCc3ccccc3)CO[C@@H]12 |  | 133 µM | 55% | inactive | 8% |  |  |  |  |  |  |  | 
CC(=O)Nc1nc(Cl)c2c(ncn2[C@@H]2O[C@H](COC(C)=O)[C@@H](OCc3ccccc3)[C@@]3(OCc4ccccc4)[C@@H](OCc4ccccc4)CO[C@@H]23)n1 | 70% | 0.76 µM | 84% | inactive | 85% | 20% |  |  |  |  |  |  | 
COC(=O)[C@@H](N=[N+]=[N-])[C@@H]1O[C@@H](n2cnc3nc(NC(C)=O)nc(Cl)c32)[C@@H]2OC[C@H](OCc3ccccc3)[C@]2(OCc2ccccc2)[C@@H]1OCc1ccccc1 |  |  |  | inactive |  |  | 40.8% | 19.5% | 103% | 15.1% | 77.7% |  | 
CO[C@H]1O[C@H](CO)[C@@H](OCc2ccccc2)[C@@]2(OCc3ccccc3)[C@@H](OCc3ccccc3)CO[C@@H]12 |  | 148 µM | 60% | inactive | < 5% |  |  |  |  |  |  |  | 
CO[C@H]1O[C@H](CO)[C@@H](O)[C@@]2(O)[C@@H](O)CO[C@@H]12 |  |  | < 5% | inactive |  |  |  |  |  |  |  |  | 
CC(=O)Nc1nc(Cl)c2c(ncn2[C@@H]2O[C@@H]([C@H](N=[N+]=[N-])C(=O)OCc3ccccc3)[C@@H](OCc3ccccc3)[C@@]3(OCc4ccccc4)[C@@H](OCc4ccccc4)CO[C@@H]23)n1 | 9% | 22 µM | 81% | inactive | 34% |  | 46.9% | 51.3% | 88.5% | 7.32% | 82.2% |  | 
CO[C@H]1O[C@@H]([C@H](N=[N+]=[N-])C(=O)OCc2ccccc2)[C@@H](OCc2ccccc2)[C@@]2(OCc3ccccc3)[C@@H](OCc3ccccc3)CO[C@@H]12 | 36% | 4.2 µM | 91% | inactive | 64% | 15% | 73.9% | 47.9% | 90.2% | 25% | 71.2% |  | 
CO[C@H]1O[C@@H]([C@@H](O)C(=O)OCc2ccccc2)[C@@H](OCc2ccccc2)[C@@]2(OCc3ccccc3)[C@@H](OCc3ccccc3)CO[C@@H]12 | 7% | 16.1 µM | 95% | inactive | 56% |  | 67.2% | 63.6% | 91.9% | 36% | 81.6% |  | 
CC(=O)Nc1nc(Cl)c2ncn([C@@H]3O[C@H](COC(C)=O)[C@@H](OCc4ccccc4)[C@@]4(OCc5ccccc5)[C@@H](OCc5ccccc5)CO[C@@H]34)c2n1 |  |  | 48% | inactive | 11% |  |  |  |  |  |  |  | 
C=C[C@@H](O)[C@@H]1O[C@H](OC)[C@@H]2OC[C@H](OCc3ccccc3)[C@]2(OCc2ccccc2)[C@@H]1OCc1ccccc1 |  | 50 µM | 73% | inactive | 23% |  |  |  |  |  |  |  | 
CCN(C)C(=O)Oc1cccc([C@H](C)N(C)C)c1 [RIVASTIGMINE] | 100% |  | 100% | inactive | 100% | 76% |  |  |  |  |  | 89% | 
CO[C@H]1O[C@@H]([C@@H](N=[N+]=[N-])C(=O)OCc2ccccc2)[C@@H](OCc2ccccc2)[C@@]2(OCc3ccccc3)[C@@H](OCc3ccccc3)CO[C@@H]12 | 14% | 13.4 µM | 98% | inactive | 73% |  | 63.6% | 64.2% | 90.5% | 16% | 76.2% |  | 
CC(=O)Nc1nc(Cl)c2c(ncn2[C@@H]2O[C@@H]([C@@H](N=[N+]=[N-])C(=O)OCc3ccccc3)[C@@H](OCc3ccccc3)[C@@]3(OCc4ccccc4)[C@@H](OCc4ccccc4)CO[C@@H]23)n1 | 77% | 0.14 µM | 91% | inactive | 79% | 63% |  |  |  |  |  |  | 10%
COC(=O)[C@H](N=[N+]=[N-])[C@@H]1O[C@@H](n2cnc3nc(NC(C)=O)nc(Cl)c32)[C@@H]2OC[C@H](OCc3ccccc3)[C@]2(OCc2ccccc2)[C@@H]1OCc1ccccc1 |  |  |  | inactive |  |  | 69.3% | 52.3% | 103% | 21.3% | 99.9% |  | 
